A short description of test [1]: In vitro inhibition of UDP-[3H]-GlcNAc import into the lumen of the Golgi membranes from rabbit liver homogenate. It counts as functional, tissue-based, Oryctolagus cuniculus. Put shortly: (§1)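 Golgi-enriched membranes from rabbit liver homogenate incubated with 1 μM UDP-[³H]GlcNAc plus a range of inhibitor concentrations. Import into the lumen was measured by filtration under initial-velocity conditions, after 90 s at 25 °C, where uptake is linear with time. IC50 and standard deviation were obtained by curve fitting. For UDP, assays included 2 mM EDTA.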

Test [2] is described as follows: The compound was tested for extent of UDP-[3H]-GlcNAc accumulation into the lumen of the Golgi membranes. It counts as functional, Oryctolagus cuniculus. The method in brief: (§2)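 Rabbit liver Golgi-enriched membranes were incubated as in the import assay with 1 μM UDP-[³H]GlcNAc and varied inhibitor concentrations. Uptake was allowed to reach equilibrium (20–30 min) before membrane-associated label was measured by filtration. 1 mM AMP-PNP was added to limit UDP-GlcNAc degradation. IC50 was derived by curve fitting; values are averages of at least three independent measurements.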

A short description of test [3]: Inhibitory concentration at which there is accumulation of UDP-[3H]-GlcNAc in the lumen of the Golgi membranes. The format is functional, cell membranes, Oryctolagus cuniculus. The method in brief: as §2
Test [4] in a line: (§3) The compound was tested for inhibition of the rate of 1 uM UDP-[3H]-GlcNAc import into the lumen of the Golgi membranes. It counts as functional, Oryctolagus cuniculus. The method in brief:
as §1

The species entered for another test is Oryctolagus cuniculus. Described as §3. The format is functional.
The nature of test [5]: The compound was tested for extent of 1 uM UDP-[3H]-GlcNAc accumulation into the lumen of the Golgi membranes from rabbit liver homogenate. It counts as functional, tissue-based, Oryctolagus cuniculus. The method in brief: as §2

`O=c1ccn([C@@H]2O[C@H](COP(=O)(O)O)[C@@H](O)[C@H]2F)c(=O)[nH]1`: in test [1], 11 µM corresponded to half-maximal inhibition (IC50).

With `CCc1cn(C2O[C@H](COP(=O)(O)O)[C@@H](O)[C@@H]2O)c(=O)[nH]c1=O` (stereo partly specified), the results for the IC50 in test [1] and in test [2] were 3.5 µM and 5 µM, respectively. `CC#Cc1cn([C@H]2C[C@H](O)[C@@H](COP(=O)(O)O)O2)c(=O)[nH]c1=O`: the IC50 in test [1] and in test [2] was above 40 µM in each case.

For `N[C@H]1[C@@H](OP(=O)(O)OP(=O)(O)OC[C@H]2O[C@@H](n3ccc(=O)[nH]c3=O)[C@H](O)[C@@H]2O)O[C@H](CO)[C@@H](O)[C@@H]1O` [URACIL DIPHOSPHATE GLUCOSAMINE], the IC50 (as a rule, the point on the concentration scale where inhibition reaches its midpoint) in test [3] is above 40 µM; in test [4] it was 7 µM.

In the case of `CC(=O)N[C@@H]1[C@H](OP(=O)(O)OP(=O)(O)OC[C@H]2O[C@@H](n3ccc(=O)[nH]c3=O)[C@H](O)[C@@H]2O)O[C@@H](CO)[C@H](O)[C@H]1O`, the Km (as a rule, the concentration of substrate that gives half-maximal velocity) in the test listed under Oryctolagus cuniculus came out at 2 µM. Further, the IC50 turned out to be 4 µM in test [3] and 7 µM in test [4]. Compound `Cc1cn([C@H]2CC[C@@H](COP(=O)(O)O)O2)c(=O)[nH]c1=O` showed an IC50 in test [1] of 9 µM. Take `CCCc1cn([C@H]2C[C@H](O)[C@@H](COP(=O)(O)O)O2)c(=O)[nH]c1=O`: the IC50 in test [4] stood at 100 µM. In test [1], `O=c1ccn([C@H]2C[C@H](O)[C@@H](COP(=O)(O)O)O2)c(=O)[nH]1` [DEOXYURIDINE MONOPHOSPHATE] registered an IC50 of 8 µM. That is a single-digit micromolar value. Same read-out and setting: in the case of `Nc1ccn([C@@H]2O[C@H](COP(=O)(O)O)[C@@H](O)[C@H]2O)c(=O)n1` (stereo in doubt; form 1) it was above 100 µM. The compound `Cc1cn([C@@H]2O[C@H](COP(=O)(O)O)[C@@H](O)[C@@H]2F)c(=O)[nH]c1=O` registered an IC50 in test [1] above 200 µM. Regarding `O=c1[nH]c(=O)n(C2CSC(COP(=O)(O)O)O2)cc1F` (stereo unspecified), the half-inhibitory concentration (IC50) in test [1] worked out at 18 µM; in test [2] it was 35 µM. Regarding `Cc1cn([C@H]2C[C@H](N=[N+]=[N-])[C@@H](COP(=O)(O)O)O2)c(=O)[nH]c1=O` (stereo in doubt; form 1) [AZIDOTHYMIDINE MONOPHOSPHATE], the IC50 in test [3] amounted to 5 µM; in test [1] it was 7 µM; in test [2], 5 µM. As for `CC(=O)N[C@H]1[C@H]([C@H](O)[C@H](O)CO)O[C@](OP(=O)(O)OC[C@H]2O[C@@H](n3ccc(N)nc3=O)[C@H](O)[C@@H]2O)(C(=O)O)C[C@@H]1O`, the IC50 in test [3] was 35 µM; in test [1], above 50 µM. In test [1], `Cc1cn(C2CC(F)C(COP(=O)(O)O)O2)c(=O)[nH]c1=O` (stereo unspecified) came in with an IC50 of 1.5 µM. The same measure, in the same setting: in the case of `Cc1cn([C@H]2CC[C@H](COP(=O)(O)O)O2)c(=O)[nH]c1=O` it was above 200 µM. As for `Cc1cn([C@H]2C[C@H](O)[C@@H](COP(=O)(O)O)O2)c(=O)[nH]c1=O` [THYMIDINE MONOPHOSPHATE], the IC50 in test [3] came out at 11 µM; in test [1], 10 µM; in test [5], 11 µM.

For `Cc1cn([C@H]2C[C@H](N=[N+]=[N-])[C@@H](COP(=O)(O)O)O2)c(=O)[nH]c1=O` (stereo in doubt; form 2) [AZIDOTHYMIDINE MONOPHOSPHATE], the IC50 was above 100 µM in test [3], 85 µM in test [1] and above 100 µM in test [2]. In the case of `O=c1[nH]c(=O)n(C2CC(F)C(COP(=O)(O)O)O2)cc1Cl` (stereo unspecified), the 50% inhibitory concentration (IC50) was 9 µM in test [1] and 4 µM in test [2]. As to `Nc1ccn([C@@H]2O[C@H](COP(=O)(O)O)[C@@H](O)[C@H]2O)c(=O)n1` (stereo in doubt; form 2), the IC50 in test [1] stood at 10 µM. Compound `O=c1[nH]c(=O)n([C@H]2C[C@H](O)[C@@H](COP(=O)(O)O)O2)cc1/C=C/Br` yielded an IC50 in test [4] of 5 µM.

Compound `N[C@H]1[C@@H](OP(=O)(O)OP(=O)(O)OC[C@H]2O[C@@H](n3ccc(=O)[nH]c3=O)[C@H](O)[C@@H]2O)O[C@H](CO)[C@H](O)[C@@H]1O` [URACIL DIPHOSPHATE GALACTOSAMINE] displayed an IC50 in test [4] of 40 µM.

As to `O=c1ccn(C2O[C@H](COP(=O)(O)O)[C@@H](O)[C@@H]2O)c(=O)[nH]1` (stereo partly specified), the values for the IC50 in test [3], in test [1] and in test [2] were 4 µM, 8 µM and 4 µM, respectively. For the compound `Cc1cn(COCCOP(=O)(O)O)c(=O)[nH]c1=O`, the IC50 in test [3], in test [1] and in test [2] was above 100 µM each time.

The values above are taken from ChEMBL document CHEMBL1129244, “Inhibition of UDP-N-acetylglucosamine import into Golgi membranes by nucleoside monophosphates” (J Med Chem, 1996).
